Source: ChEMBL document CHEMBL1165845, “Synthesis and biological evaluation of analogues of a novel inhibitor of beta-amyloid secretion” (J Med Chem, 2010)
Activity calls are given as the source filed them. The rule behind the calls is not given here.

system: H4; experiment: Induction of alpha-secretase-mediated reduction in amyloid beta secretion in human H4 cells expressing wild type betaAPP695 by […] in presence of PKC-inhibitor bisindolyl-maleimide; assay type: cell-based; settings: not given
In short: (§1)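 H4βAPP695wt cells in serum-free medium receive a PKC inhibitor 30 min before a 24 h drug challenge. Secreted Aβ is measured by ELISA and compared with the respective control for each inhibitor, N = 4.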

Structure (SMILES) | Activity
O=C(NCCSCc1cccc(Cl)c1)c1c(Cl)cccc1Cl | Active

system: H4; experiment: Activation of alpha-secretase in human H4 cells expressing wild type betaAPP695 assessed as increase in alpha-CTF levels at 10 uM after 24 hrs by Western blotting; assay type: cell-based; settings: not given
In short: (§2)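 H4βAPP695wt cells are switched to serum-free medium 24 h before treatment, then exposed to drug in DMSO or vehicle for 24 h. Conditioned medium gets protease inhibitors and is cleared, with its volume adjusted to lysate protein; sAPPα is probed with 6E10 and sAPPβ with a specific antibody (1:1000), detected by ECL. Lysates in RIPA (20 μg protein) go on 4-20% Bis-Tris gels. Bands are quantified by densitometry.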

Structure (SMILES) | Activity
O=C(NCCSCc1cccc(Cl)c1)c1c(Cl)cccc1Cl | Active

system: H4; experiment: Induction of alpha-secretase-mediated reduction in amyloid beta secretion in human H4 cells expressing wild type betaAPP695 placed in lower chamber treated with […] compound placed in upper chamber containing human Caco-2 cells for 4 hrs measured 24 hrs after media treatment […]; assay type: cell-based; design: scale not given: the % may be the effect or the level left; settings: not given
In short: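 Caco-2 cells are seeded at 70000 per Transwell insert and grown 21 days to TEER >160 Ω/cm2. Drug at 40 μM with 20 μg/mL lucifer yellow goes in the apical chamber in serum-free medium. After 4 h, basal medium is checked for lucifer yellow and applied to H4βAPP695wt cells for 24 h. Secreted Aβ by ELISA is compared with direct 10 μM drug as % activity passing.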

Structure (SMILES) | Activity [%]
Cc1cccc(CSCCNC(=O)c2c(Cl)cccc2Cl)c1 | 49.9
O=C(NCCSCc1cccc(I)c1)c1c(Cl)cccc1Cl | 1.1
O=C(NCCSCc1ccccc1)c1c(Cl)cccc1Cl | 31
COc1cccc(CSCCNC(=O)c2c(Cl)cccc2Cl)c1 | 17.9
COc1cc(Cl)cc(CSCCNC(=O)c2c(Cl)cccc2Cl)c1 | 2.7
O=C(NCCSCc1ccccc1Cl)c1c(Cl)cccc1Cl | 31.6
COc1cccc(CSCCNC(=O)c2c(Cl)cccc2Cl)c1OC | 26.5
O=C(NCCSCc1cccc(Cl)c1)c1c(Cl)cccc1Cl | 26.7

system: H4; experiment: Induction of alpha-secretase-mediated reduction in amyloid beta secretion in human H4 cells expressing wild type betaAPP695 assessed as remaining drug activity treated with media containing human THLE3 cells incubated with 10 uM compound for 24 hrs measured 24 hrs after media treatment […]; assay type: cell-based; settings: not given

Structure (SMILES) | Activity [%]
Cc1cccc(CSCCNC(=O)c2c(Cl)cccc2Cl)c1 | 54
O=C(NCCSCc1cccc(I)c1)c1c(Cl)cccc1Cl | 47
O=C(NCCSCc1cccc(O)c1)c1c(Cl)cccc1Cl | 41
O=C(NCCSCc1ccccc1)c1c(Cl)cccc1Cl | 52
COc1cccc(CSCCNC(=O)c2c(Cl)cccc2Cl)c1 | 37
COc1cc(Cl)cc(CSCCNC(=O)c2c(Cl)cccc2Cl)c1 | 49
O=C(NCCSCc1ccccc1Cl)c1c(Cl)cccc1Cl | 65
COc1cccc(CSCCNC(=O)c2c(Cl)cccc2Cl)c1OC | 3
O=C(NCCSCc1cccc(Cl)c1)c1c(Cl)cccc1Cl | 50

system: H4; experiment: Activation of alpha-secretase in human H4 cells expressing wild type betaAPP695 assessed as increase in ratio of active-ADAM9 to pro-ADAM9 level at 10 uM after 24 hrs by Western blotting; assay type: cell-based; settings: not given
In short: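 H4βAPP695wt cells are held in serum-free medium for 24 h, then given increasing drug concentrations for 24 h. RIPA lysates (20 μg protein) are immunoblotted with antibodies for ADAM9, ADAM10 and ADAM17, and pro and active forms are quantified by densitometry as an active/pro ratio, N = 3 per group.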

Structure (SMILES) | Activity [%]
O=C(NCCSCc1cccc(Cl)c1)c1c(Cl)cccc1Cl | 31

system: H4; experiment: Induction of alpha-secretase-mediated reduction in amyloid beta secretion in human H4 cells expressing wild type betaAPP695 by […] in presence of PKC-inhibitor calphostin C; assay type: cell-based; settings: not given; in short: as §1

Structure (SMILES) | Activity
O=C(NCCSCc1cccc(Cl)c1)c1c(Cl)cccc1Cl | Active

system: H4; experiment: Induction of alpha-secretase-mediated amyloid beta lowering activity in human H4 cells expressing wild type betaAPP695 at 1 uM after 24 hrs by ELISA; assay type: cell-based; settings: not given
In short: (§3)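 Serum-starved H4βAPP695wt cells are treated for 24 h with drug in DMSO (0.02% DMSO vehicle control). Total Aβ in conditioned medium is measured by sandwich ELISA with 6E10 capture and 4G8 detection, normalized to lysate protein by BCA. Cytotoxicity is read as total cell protein. Quadruplicate wells in 1-4 independent experiments give the % decrease versus vehicle.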

Structure (SMILES) | Activity
O=C(NCCSCc1cccc(Cl)c1)c1c(Cl)cccc1Cl | Active

system: H4; experiment: Cytotoxicity against human H4 cells expressing wild type betaAPP695 assessed as decrease in cell protein at 30 uM after 24 hrs; assay type: cell-based; design: scale not given: the % may be the effect or the level left; settings: h4, 24 h; in short: as §3

Structure (SMILES) | Activity [%]
Cc1cccc(CSCCNC(=O)c2c(Cl)cccc2Cl)c1 | 16.6
O=C(NCCSCc1cccc(I)c1)c1c(Cl)cccc1Cl | 19
O=C(NCCSCc1cccc(O)c1)c1c(Cl)cccc1Cl | 6.6
O=C(NCCSCc1ccccc1)c1c(Cl)cccc1Cl | -0.7
COc1cccc(CSCCNC(=O)c2c(Cl)cccc2Cl)c1 | 13.2
COc1cc(Cl)cc(CSCCNC(=O)c2c(Cl)cccc2Cl)c1 | 0.4
O=C(NCCSCc1ccccc1Cl)c1c(Cl)cccc1Cl | -11
COc1cccc(CSCCNC(=O)c2c(Cl)cccc2Cl)c1OC | 8.7

system: H4; experiment: Induction of alpha-secretase-mediated reduction in amyloid beta secretion in human H4 cells expressing wild type betaAPP695 treated with media containing human THLE3 cells incubated with 10 uM compound for 24 hrs […]; assay type: cell-based; design: scale not given: the % may be the effect or the level left; settings: in the assay text read “20 uM” for “10 uM”

Structure (SMILES) | Activity [%]
Cc1cccc(CSCCNC(=O)c2c(Cl)cccc2Cl)c1 | 38.3
O=C(NCCSCc1cccc(I)c1)c1c(Cl)cccc1Cl | 40
O=C(NCCSCc1cccc(O)c1)c1c(Cl)cccc1Cl | 23.1
O=C(NCCSCc1ccccc1)c1c(Cl)cccc1Cl | 27
COc1cccc(CSCCNC(=O)c2c(Cl)cccc2Cl)c1 | 22.2
COc1cc(Cl)cc(CSCCNC(=O)c2c(Cl)cccc2Cl)c1 | 33.5
O=C(NCCSCc1ccccc1Cl)c1c(Cl)cccc1Cl | 48.8
COc1cccc(CSCCNC(=O)c2c(Cl)cccc2Cl)c1OC | 1.9
O=C(NCCSCc1cccc(Cl)c1)c1c(Cl)cccc1Cl | 34.6

system: H4; experiment: Cytotoxicity against human H4 cells expressing wild type betaAPP695 at 10 uM after 24 hrs by methylene blue staining; assay type: cell-based; settings: h4, 24 h
In short: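 Primary screen in H4βAPP695wt cells: drugs are delivered by the hanging drop method at an estimated 10-25 μM, and conditioned medium is collected at 24 h. Cytotoxicity is assessed by methylene blue staining of cells in the wells, with each compound run in a single well and hits rescreened in duplicate.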

Structure (SMILES) | Activity
O=C(NCCSCc1ccc(Cl)cc1)c1ccc(Cl)cc1Cl | Non-toxic

system: H4; experiment: Induction of alpha-secretase-mediated reduction in amyloid beta secretion in human H4 cells expressing wild type betaAPP695 at 10 uM after 24 hrs […] relative to control; assay type: cell-based; design: scale not given: the % may be the effect or the level left; settings: not given; in short: as §3

Structure (SMILES) | Activity [%]
Cc1cccc(CSCCNC(=O)c2c(Cl)cccc2Cl)c1 | 70.5
O=C(NCCSCc1cccc(I)c1)c1c(Cl)cccc1Cl | 84.4
O=C(NCCSCc1ccc(Cl)cc1)c1ccc(Cl)cc1Cl | 5.3
O=C(NCCSCc1cccc(O)c1)c1c(Cl)cccc1Cl | 56.4
O=C(NCCSCc1ccccc1)c1c(Cl)cccc1Cl | 51.6
COc1cccc(CSCCNC(=O)c2c(Cl)cccc2Cl)c1 | 60.6
COc1cc(Cl)cc(CSCCNC(=O)c2c(Cl)cccc2Cl)c1 | 67.7
O=C(NCCSCc1ccccc1Cl)c1c(Cl)cccc1Cl | 75.6
COc1cccc(CSCCNC(=O)c2c(Cl)cccc2Cl)c1OC | 57.8
O=C(NCCSCc1cccc(Cl)c1)c1c(Cl)cccc1Cl | 75.3

system: H4; experiment: Increase in alpha-secretase activity in human H4 cell lysate expressing wild type betaAPP695 at 10 uM after 24 hrs by fluorescence method; assay type: cell-based; settings: not given
In short: (§4)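 H4βAPP695wt cells are treated with drug or vehicle for 24 h, washed in cold PBS and lysed on ice for 10 min. 50 μg lysate protein plus reaction buffer and fluorogenic peptide substrate are incubated 2 h at 37 °C in the dark. Fluorescence is read at ex 355/em 510 nm after subtracting the no-lysate blank, N = 6.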

Structure (SMILES) | Activity
O=C(NCCSCc1cccc(Cl)c1)c1c(Cl)cccc1Cl | inactive

system: Mus musculus; experiment: Reduction in amyloid beta levels in transgenic C57BL/6 mouse brain at 100 mg/kg, iv after 6 hrs; assay type: functional; design: scale not given: the % may be the effect or the level left; settings: not given
In short: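 Two-month-old female APPswe/PSEN1dE9 C57BL/6 mice (20-25 g) under ketamine/xylazine receive retro-orbital iv injection of 2.5 mg in 150 μL (∼100-125 mg/kg) or vehicle. After 6 h, one hemisphere without cerebellum is homogenized in 5 M guanidine HCl/50 mM Tris pH 8.3. Total Aβ is measured by ELISA and normalized to brain protein by BCA.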

Structure (SMILES) | Activity [%]
Cc1cccc(CSCCNC(=O)c2c(Cl)cccc2Cl)c1 | 39.6

system: H4; experiment: Induction of alpha-secretase-mediated reduction in amyloid beta secretion in human H4 cells expressing wild type betaAPP695 at 30 uM after 24 hrs […] relative to control; assay type: cell-based; design: scale not given: the % may be the effect or the level left; settings: not given; in short: as §3

Structure (SMILES) | Activity [%]
Cc1cccc(CSCCNC(=O)c2c(Cl)cccc2Cl)c1 | 85.8
O=C(NCCSCc1cccc(I)c1)c1c(Cl)cccc1Cl | 88.3
O=C(NCCSCc1cccc(O)c1)c1c(Cl)cccc1Cl | 67.7
O=C(NCCSCc1ccccc1)c1c(Cl)cccc1Cl | 58.6
COc1cccc(CSCCNC(=O)c2c(Cl)cccc2Cl)c1 | 73.9
COc1cc(Cl)cc(CSCCNC(=O)c2c(Cl)cccc2Cl)c1 | 81
O=C(NCCSCc1ccccc1Cl)c1c(Cl)cccc1Cl | 80
COc1cccc(CSCCNC(=O)c2c(Cl)cccc2Cl)c1OC | 72.8

system: H4; experiment: Activation of alpha-secretase in human H4 cells expressing wild type betaAPP695 assessed as increase in sAPPbeta levels at 10 uM after 24 hrs by Western blotting; assay type: cell-based; settings: not given; in short: as §2

Structure (SMILES) | Activity
O=C(NCCSCc1cccc(Cl)c1)c1c(Cl)cccc1Cl | inactive

system: H4; experiment: Increase in alpha-secretase activity in human H4 cells expressing wild type betaAPP695 at 10 uM after 24 hrs by fluorescence method; assay type: cell-based; settings: not given; in short: as §4

Structure (SMILES) | Activity [%]
O=C(NCCSCc1cccc(Cl)c1)c1c(Cl)cccc1Cl | 20

system: H4; experiment: Cytotoxicity against human H4 cells expressing wild type betaAPP695 assessed as decrease in cell protein at 10 uM after 24 hrs; assay type: cell-based; design: scale not given: the % may be the effect or the level left; settings: h4, 24 h; in short: as §3

Structure (SMILES) | Activity [%]
Cc1cccc(CSCCNC(=O)c2c(Cl)cccc2Cl)c1 | 11.7
O=C(NCCSCc1cccc(I)c1)c1c(Cl)cccc1Cl | 9.2
O=C(NCCSCc1cccc(O)c1)c1c(Cl)cccc1Cl | 6.3
O=C(NCCSCc1ccccc1)c1c(Cl)cccc1Cl | -1.1
COc1cccc(CSCCNC(=O)c2c(Cl)cccc2Cl)c1 | 8.4
COc1cc(Cl)cc(CSCCNC(=O)c2c(Cl)cccc2Cl)c1 | 0.9
O=C(NCCSCc1ccccc1Cl)c1c(Cl)cccc1Cl | -0.5
COc1cccc(CSCCNC(=O)c2c(Cl)cccc2Cl)c1OC | -0.1

system: H4; experiment: Activation of alpha-secretase in human H4 cells expressing wild type betaAPP695 assessed as increase in sAPPalpha levels at 10 uM after 24 hrs by Western blotting; assay type: cell-based; settings: not given; in short: as §2

Structure (SMILES) | Activity
O=C(NCCSCc1cccc(Cl)c1)c1c(Cl)cccc1Cl | Active

system: H4; experiment: Induction of alpha-secretase-mediated reduction in amyloid beta secretion in human H4 cells expressing wild type betaAPP695 […] in presence of PKC-inhibitor rottlerin; assay type: cell-based; settings: not given; in short: as §1

Structure (SMILES) | Activity
O=C(NCCSCc1cccc(Cl)c1)c1c(Cl)cccc1Cl | Active
